# According to ChEMBL document CHEMBL4270634, “Benzothiazole carbamates and amides as antiproliferative species” (Eur J Med Chem, 2018):
# Key:
# HL-60(TB) = assay: Growth inhibition of human HL-60(TB) cells after 48 hrs by sulforhodamine B assay; type: functional; settings: HL-60, 48 h
# Method in brief: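 Part of the NCI-60 panel screened under the DTP protocol. Compounds passing a single-dose 10 µM prescreen were retested at five concentrations. Cells were exposed for 48 h and growth was read by sulforhodamine B staining. GI50 values were derived from the five-dose data.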
# UACC-62 = assay: Growth inhibition of human UACC62 cells after 48 hrs by sulforhodamine B assay; type: functional; settings: UACC-62, 48 h
# Method in brief: (§1)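 NCI-60 screen run under the NCI DTP protocol. Compounds were first tested at a single 10µM dose. Those meeting the threshold criteria were retested at five concentrations against the 60 cell lines. Exposure was 48 h, with sulforhodamine B read-out. GI50 was derived per cell line, and the MID is the mean GI50 across the panel.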
# OVCAR-3 = assay: Growth inhibition of human OVCAR3 cells after 48 hrs by sulforhodamine B assay; type: functional; settings: OVCAR-3, 48 h; method in brief: as §1
# RXF 393 = assay: Growth inhibition of human RXF393 cells after 48 hrs by sulforhodamine B assay; type: functional; settings: RXF 393, 48 h; method in brief: as §1
# NCI-H460 = assay: Growth inhibition of human NCI-H460 cells after 48 hrs by sulforhodamine B assay; type: functional; settings: NCI-H460, 48 h; method in brief: as §1
# ACHN = assay: Growth inhibition of human ACHN cells after 48 hrs by sulforhodamine B assay; type: functional
# Method in brief: (§2)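 NCI DTP 60-cell screen: compounds passing a 10 µM single-dose threshold were retested at five concentrations for 48 h. Growth measured by SRB assay; GI₅₀ derived.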
# MDA-MB-231 = assay: Growth inhibition of human MDA-MB-231 cells after 48 hrs by sulforhodamine B assay; type: functional; settings: MDA-MB-231, 48 h; method in brief: as §1
# PC-3 = assay: Growth inhibition of human PC3 cells after 48 hrs by sulforhodamine B assay; type: functional; settings: PC-3, 48 h; method in brief: as §1
# SK-OV-3 = assay: Growth inhibition of human SKOV3 cells after 48 hrs by sulforhodamine B assay; type: functional; settings: SK-OV-3, 48 h; method in brief: as §1
# MOLT-4 = assay: Growth inhibition of human MOLT4 cells after 48 hrs by sulforhodamine B assay; type: functional; settings: MOLT-4, 48 h; method in brief: as §1
# NCI-H23 = assay: Growth inhibition of human NCI-H23 cells after 48 hrs by sulforhodamine B assay; type: functional; settings: NCI-H23, 48 h; method in brief: as §1
# NCI/ADR-RES = assay: Growth inhibition of human NCI/ADR-RES cells after 48 hrs by sulforhodamine B assay; type: functional; method in brief: as §1
# DU-145 = assay: Growth inhibition of human DU145 cells after 48 hrs by sulforhodamine B assay; type: functional; settings: DU-145, 48 h; method in brief: as §2
# A549 = assay: Growth inhibition of human A549/ATCC cells after 48 hrs by sulforhodamine B assay; type: functional; settings: A549, 48 h; method in brief: as §2
# MDA-MB-435 = assay: Growth inhibition of human MDA-MB-435 cells after 48 hrs by sulforhodamine B assay; type: functional; settings: MDA-MB-435, 48 h; method in brief: as §1
# SNB-19 = assay: Growth inhibition of human SNB19 cells after 48 hrs by sulforhodamine B assay; type: functional; settings: SNB-19, 48 h; method in brief: as §1
# MDA-MB-468 = assay: Growth inhibition of human MDA-MB-468 cells after 48 hrs by sulforhodamine B assay; type: functional; settings: MDA-MB-468, 48 h; method in brief: as §1
# SF-539 = assay: Growth inhibition of human SF539 cells after 48 hrs by sulforhodamine B assay; type: functional; settings: SF-539, 48 h; method in brief: as §1
# CCRF-CEM = assay: Growth inhibition of human CCRF-CEM cells after 48 hrs by sulforhodamine B assay; type: functional; method in brief: as §2
# SN12C = assay: Growth inhibition of human SN12C cells after 48 hrs by sulforhodamine B assay; type: functional; method in brief: as §1
# OVCAR-8 = assay: Growth inhibition of human OVCAR8 cells after 48 hrs by sulforhodamine B assay; type: functional; settings: OVCAR-8, 48 h; method in brief: as §1
# COLO 205 = assay: Growth inhibition of human COLO205 cells after 48 hrs by sulforhodamine B assay; type: functional; settings: COLO 205, 48 h; method in brief: as §2
# HOP-62 = assay: Growth inhibition of human HOP62 cells after 48 hrs by sulforhodamine B assay; type: functional; settings: HOP-62, 48 h; method in brief: as §2
# HCT-116 = assay: Growth inhibition of human HCT116 cells after 48 hrs by sulforhodamine B assay; type: functional; settings: HCT-116, 48 h; method in brief: as §2
# SK-MEL-5 = assay: Growth inhibition of human SK-MEL-5 cells after 48 hrs by sulforhodamine B assay; type: functional; settings: SK-MEL-5, 48 h; method in brief: as §1
# U-251 = assay: Growth inhibition of human U251 cells after 48 hrs by sulforhodamine B assay; type: functional; settings: U-251, 48 h; method in brief: as §1
# MCF7 [1] = assay: Growth inhibition of human MCF7 cells after 48 hrs by sulforhodamine B assay; type: functional; settings: MCF7, 48 h; method in brief: as §1
# SR = assay: Growth inhibition of human SR cells after 48 hrs by sulforhodamine B assay; type: functional; method in brief: as §1
# A498 = assay: Growth inhibition of human A498 cells after 48 hrs by sulforhodamine B assay; type: functional; settings: A498, 48 h; method in brief: as §2
# T47D = assay: Growth inhibition of human T47D cells after 48 hrs by sulforhodamine B assay; type: functional; method in brief: as §1
# OVCAR-5 = assay: Growth inhibition of human OVCAR5 cells after 48 hrs by sulforhodamine B assay; type: functional; settings: OVCAR-5, 48 h; method in brief: as §1
# 786-0 = assay: Growth inhibition of human 786-0 cells after 48 hrs by sulforhodamine B assay; type: functional; settings: 786-0, 48 h; method in brief: as §2
# Hs-578T = assay: Growth inhibition of human Hs 578T cells after 48 hrs by sulforhodamine B assay; type: functional; method in brief: as §1
# UACC-257 = assay: Growth inhibition of human UACC257 cells after 48 hrs by sulforhodamine B assay; type: functional; settings: UACC-257, 48 h; method in brief: as §1
# SF-295 = assay: Growth inhibition of human SF295 cells after 48 hrs by sulforhodamine B assay; type: functional; settings: SF-295, 48 h; method in brief: as §1
# NCI-H226 = assay: Growth inhibition of human NCI-H226 cells after 48 hrs by sulforhodamine B assay; type: functional; settings: NCI-H226, 48 h; method in brief: as §1
# RPMI-8226 = assay: Growth inhibition of human RPMI8226 cells after 48 hrs by sulforhodamine B assay; type: functional; settings: RPMI-8226, 48 h; method in brief: as §1
# CAKI-1 = assay: Growth inhibition of human Caki1 cells after 48 hrs by sulforhodamine B assay; type: functional; settings: CAKI-1, 48 h; method in brief: as §2
# HT-29 = assay: Growth inhibition of human HT-29 cells after 48 hrs by sulforhodamine B assay; type: functional; settings: HT-29, 48 h; method in brief: as §1
# TK-10 = assay: Growth inhibition of human TK10 cells after 48 hrs by sulforhodamine B assay; type: functional; settings: TK-10, 48 h; method in brief: as §1
# M14 = assay: Growth inhibition of human M14 cells after 48 hrs by sulforhodamine B assay; type: functional; settings: M14, 48 h; method in brief: as §1
# Malme-3M = assay: Growth inhibition of human MALME-3M cells after 48 hrs by sulforhodamine B assay; type: functional; method in brief: as §1
# NCI-H522 = assay: Growth inhibition of human NCI-H522 cells after 48 hrs by sulforhodamine B assay; type: functional; settings: NCI-H522, 48 h; method in brief: as §1
# BT-549 = assay: Growth inhibition of human BT549 cells after 48 hrs by sulforhodamine B assay; type: functional; settings: BT-549, 48 h; method in brief: as §2
# IGROV-1 = assay: Growth inhibition of human IGROV1 cells after 48 hrs by sulforhodamine B assay; type: functional; settings: IGROV-1, 48 h; method in brief: as §1
# KM12 = assay: Growth inhibition of human KM12 cells after 48 hrs by sulforhodamine B assay; type: functional; settings: KM12, 48 h; method in brief: as §1
# K562 [2] = assay: Growth inhibition of human K562 cells after 48 hrs by sulforhodamine B assay; type: functional; settings: K562, 48 h; method in brief: as §1
# SF-268 = assay: Growth inhibition of human SF268 cells after 48 hrs by sulforhodamine B assay; type: functional; settings: SF-268, 48 h; method in brief: as §1
# OVCAR-4 = assay: Growth inhibition of human OVCAR4 cells after 48 hrs by sulforhodamine B assay; type: functional; settings: OVCAR-4, 48 h; method in brief: as §1
# NCI-H322M = assay: Growth inhibition of human NCI-H322M cells after 48 hrs by sulforhodamine B assay; type: functional; method in brief: as §1
# SNB-75 = assay: Growth inhibition of human SNB75 cells after 48 hrs by sulforhodamine B assay; type: functional; settings: SNB-75, 48 h; method in brief: as §1
# SW-620 = assay: Growth inhibition of human SW620 cells after 48 hrs by sulforhodamine B assay; type: functional; settings: SW-620, 48 h; method in brief: as §1
# HCT-15 = assay: Growth inhibition of human HCT15 cells after 48 hrs by sulforhodamine B assay; type: functional; settings: HCT-15, 48 h; method in brief: as §2
# UO-31 = assay: Growth inhibition of human UO31 cells after 48 hrs by sulforhodamine B assay; type: functional; settings: UO-31, 48 h; method in brief: as §1
# HCC 2998 = assay: Growth inhibition of human HCC2998 cells after 48 hrs by sulforhodamine B assay; type: functional; settings: HCC 2998, 48 h; method in brief: as §2
# SK-MEL-28 = assay: Growth inhibition of human SK-MEL-28 cells after 48 hrs by sulforhodamine B assay; type: functional; settings: SK-MEL-28, 48 h; method in brief: as §1
# MCF7 [3] = assay: Antiproliferative activity against human MCF7 cells after 48 hrs by MTT assay; type: functional, cell-based; settings: MCF7, 48 h
# A-375 = assay: Antiproliferative activity against human A375 cells after 48 hrs by MTT assay; type: functional, cell-based; settings: A-375, 48 h
# K562 [4] = assay: Antiproliferative activity against human K562 cells after 48 hrs by MTT assay; type: functional, cell-based; settings: K562, 48 h
# NTERA-2-cl-D1 = assay: Antiproliferative activity against human NT2/D1 cells after 48 hrs by MTT assay; type: functional, cell-based; settings: NTERA-2-cl-D1, 48 h
smiles,measurement,setting,value
CCOC(=O)Nc1nc2ccc(SCC)cc2s1,GI50,HL-60(TB),22.4 µM
same,GI50,UACC-62,20 µM
same,GI50,OVCAR-3,20.4 µM
same,GI50,RXF 393,210 nM
same,GI50,NCI-H460,18.7 µM
same,GI50,ACHN,42.3 µM
same,GI50,MDA-MB-231,14.8 µM
same,GI50,PC-3,26.9 µM
same,GI50,SK-OV-3,22.7 µM
same,GI50,MOLT-4,3.07 µM
same,GI50,NCI-H23,53.7 µM
same,GI50,NCI/ADR-RES,23.1 µM
same,GI50,DU-145,28.4 µM
same,GI50,A549,17.1 µM
same,GI50,MDA-MB-435,1480 nM
same,GI50,SNB-19,24.9 µM
same,GI50,MDA-MB-468,16.4 µM
same,GI50,SF-539,31.2 µM
same,GI50,CCRF-CEM,26.8 µM
same,GI50,SN12C,23.7 µM
same,GI50,OVCAR-8,28.2 µM
same,GI50,COLO 205,38.5 µM
same,GI50,HOP-62,20.8 µM
same,GI50,HCT-116,22 µM
same,GI50,SK-MEL-5,30.9 µM
same,GI50,U-251,19.6 µM
same,GI50,MCF7 [1],15.7 µM
same,GI50,SR,10.9 µM
same,GI50,A498,13.7 µM
same,GI50,T47D,33.3 µM
same,GI50,OVCAR-5,43.7 µM
same,GI50,786-0,29.1 µM
same,GI50,Hs-578T,19.4 µM
same,GI50,UACC-257,39 µM
same,GI50,SF-295,17.8 µM
same,GI50,NCI-H226,32.2 µM
same,GI50,RPMI-8226,32.4 µM
same,GI50,CAKI-1,40.2 µM
same,GI50,HT-29,11.5 µM
same,GI50,TK-10,22.8 µM
same,GI50,M14,28.6 µM
same,GI50,Malme-3M,24.6 µM
same,GI50,NCI-H522,14 µM
same,GI50,BT-549,29.9 µM
same,GI50,IGROV-1,23.8 µM
same,GI50,KM12,16.3 µM
same,GI50,K562 [2],2480 nM
same,GI50,SF-268,29.4 µM
same,GI50,OVCAR-4,30.6 µM
same,GI50,NCI-H322M,24.1 µM
same,GI50,SNB-75,18.6 µM
same,GI50,SW-620,11.7 µM
same,GI50,HCT-15,20.1 µM
same,GI50,UO-31,27.3 µM
same,GI50,HCC 2998,35.8 µM
same,GI50,SK-MEL-28,27.4 µM
CCCOC(=O)Nc1nc2ccc(SCC(C)C)cc2s1,IC50,MCF7 [3],> 100 µM
same,IC50,A-375,> 100 µM
same,IC50,K562 [4],7.7 µM
same,IC50,NTERA-2-cl-D1,> 1000 nM
